Calls of active or inactive are those of the source. The rule behind the calls is not given here.
Experiments:
THP-1 [1] = test: Antiinflammatory activity in human THP1 cells assessed as inhibition of LPS-stimulated IL-6 production by measuring IL-6 level in serum at 10 uM preincubated for 2 hrs followed by LPS addition measured after 22 hrs by flow cytometry (reference value: 6100 +/- 200 pg/ml); format: functional
A549 = test: Cytotoxicity against human A549 cells assessed as reduction in cell viability after 72 hrs by CCK-8 assay; format: functional, cell-based; settings: A549, 72 h
PC-9 = test: Cytotoxicity against human PC9 cells assessed as reduction in cell viability after 72 hrs by CCK-8 assay; format: functional, cell-based; settings: PC-9, 72 h
MCF7 [2] = test: Induction of apoptosis in human MCF7 cells assessed as viable cells at 10 uM after 24 hrs by Annexin V-FITC/propidium iodide staining based flow cytometry (reference value: 96.6%); format: functional; settings: MCF7, 24 h, read-out: Activity
MCF7 [3] = test: Cytotoxicity against human MCF7 cells assessed as reduction in cell viability after 72 hrs by CCK-8 assay; format: functional, cell-based; settings: MCF7, 72 h
Procedure, shortened: (§1)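 Cells were kept at 37 °C in DMEM with 10% nondialyzed FBS and 2 mM L-glutamine. The Oct4-GFP line is MCF-7 made stem-like by lentiviral Oct4-GFP overexpression. Cells were seeded at 3000/well and grown 24 h, then exposed to six concentrations of compound (DMSO solutions) for 72 h.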

MCF7 [4] = test: Cytotoxicity against human MCF7 cells expressing Oct4-GFP assessed as reduction in cell viability after 72 hrs by CCK-8 assay; format: functional, cell-based; settings: MCF7, 72 h
Procedure, shortened: as §1, with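 “h. CCK-8 was added for 2 h at 37 °C and A450 read to give IC50.” for “h.”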

MCF7 [5] = test: Induction of apoptosis in human MCF7 cells assessed as viable cells at 5 uM after 24 hrs by Annexin V-FITC/propidium iodide staining based flow cytometry (reference value: 96.6%); format: functional; settings: MCF7, 24 h, read-out: Activity
MCF7 [6] = test: Induction of apoptosis in human MCF7 cells assessed as early apoptotic cells at 5 uM after 24 hrs by Annexin V-FITC/propidium iodide staining based flow cytometry (reference value: 0.866%); format: functional
MCF7 [7] = test: Induction of apoptosis in human MCF7 cells assessed as late apoptotic cells at 5 uM after 24 hrs by Annexin V-FITC/propidium iodide staining based flow cytometry (reference value: 0.309%); format: functional
MCF7 [8] = test: Induction of apoptosis in human MCF7 cells assessed as necrotic cells at 5 uM after 24 hrs by Annexin V-FITC/propidium iodide staining based flow cytometry (reference value: 2.19%); format: functional
MCF7 [9] = test: Induction of apoptosis in human MCF7 cells assessed as early apoptotic cells at 10 uM after 24 hrs by Annexin V-FITC/propidium iodide staining based flow cytometry (reference value: 0.866%); format: functional
MCF7 [10] = test: Induction of apoptosis in human MCF7 cells assessed as late apoptotic cells at 10 uM after 24 hrs by Annexin V-FITC/propidium iodide staining based flow cytometry (reference value: 0.309%); format: functional
MCF7 [11] = test: Induction of apoptosis in human MCF7 cells assessed as necrotic cells at 10 uM after 24 hrs by Annexin V-FITC/propidium iodide staining based flow cytometry (reference value: 2.19%); format: functional
MCF7 [12] = test: Induction of apoptosis in human MCF7 cells assessed as early apoptotic cells after 24 hrs by Annexin V-FITC/propidium iodide staining based flow cytometry; format: functional, cell-based
MCF7 [13] = test: Induction of apoptosis in human MCF7 cells assessed as late apoptotic cells after 24 hrs by Annexin V-FITC/propidium iodide staining based flow cytometry; format: functional, cell-based
THP-1 [14] = test: Antiinflammatory activity in human THP1 cells assessed as inhibition of LPS-stimulated TNFalpha production by measuring TNF-alpha level in serum at 10 uM preincubated for 2 hrs followed by LPS addition measured after 22 hrs by flow cytometry (reference value: 9900 +/- 300 pg/ml); format: functional
THP-1 [15] = test: Antiinflammatory activity in human THP1 cells assessed as inhibition of LPS-stimulated MCP-1 level in serum at 10 uM preincubated for 2 hrs followed by LPS addition measured after 22 hrs by flow cytometry; format: functional, cell-based
THP-1 [16] = test: Antiinflammatory activity in human THP1 cells assessed as inhibition of LPS-stimulated IL-10 level in serum at 10 uM preincubated for 2 hrs followed by LPS addition measured after 22 hrs by flow cytometry; format: functional, cell-based
THP-1 [17] = test: Antiinflammatory activity in human THP1 cells assessed as inhibition of LPS-stimulated IL-12p70 level in serum at 10 uM preincubated for 2 hrs followed by LPS addition measured after 22 hrs by flow cytometry; format: functional, cell-based

CC(C)=CCC/C(C)=C/Cc1cc(-c2coc3cc(O)ccc3c2=O)ccc1O
Activity (THP-1 [1]): 2700 pg/mL

CC(=O)O[C@H]1C(=O)[C@@]2(C)[C@H]([C@H](OC(=O)c3ccccc3)[C@]3(O)C[C@H](OC(=O)[C@H](O)[C@@H](NC(=O)c4ccccc4)c4ccccc4)C(C)=C1C3(C)C)[C@]1(OC(C)=O)CO[C@@H]1C[C@@H]2O [PACLITAXEL]
IC50 (A549): 0.0032 µM
IC50 (PC-9): 0.0027 µM

COc1ccc(Cc2nc(/N=C3\NC(=O)N(C)C3=O)n(C)c2Cc2ccc(OC)c(OC)c2O)cc1 [PYRONAAMIDINE]
viability at 10 µM (MCF7 [2]): 34.8%
IC50 (A549): 7.8 µM
IC50 (PC-9): 5.6 µM
IC50 (MCF7 [3]): 5.2 µM
IC50 (MCF7 [4]): 10 µM
viability at 5 µM (MCF7 [5]): 82%
Activity (MCF7 [6]): 10.2%
Activity (MCF7 [7]): 6.25%
Activity (MCF7 [8]): 1.54%
Activity (MCF7 [9]): 32.3%
Activity (MCF7 [10]): 30.1%
Activity (MCF7 [11]): 2.55%
Activity (MCF7 [12]): Dose-dependent effect
Activity (MCF7 [13]): Dose-dependent effect

COc1ccc(C2=C3C(=NC(=N)N3C)C(=O)c3c(OC)ccc(OC)c32)cc1
Activity (THP-1 [1]): 5400 pg/mL
Activity (THP-1 [14]): 9700 pg/mL
inhibition (THP-1 [15]): inactive
inhibition (THP-1 [16]): inactive
inhibition (THP-1 [17]): inactive
IC50 (A549): > 20 µM
IC50 (PC-9): > 20 µM
IC50 (MCF7 [3]): > 20 µM

Nc1cccc2c1C(=O)N(C1CCC(=O)NC1=O)C2=O (configuration not stated) [POMALIDOMIDE]
Activity (THP-1 [14]): 7500 pg/mL

CN/C(N)=N\C(=O)Nc1nc(Cc2ccc3c(c2)OCO3)cn1C
Activity (THP-1 [1]): 5000 pg/mL
Activity (THP-1 [14]): 7800 pg/mL
inhibition (THP-1 [15]): inactive
inhibition (THP-1 [16]): inactive
inhibition (THP-1 [17]): inactive
IC50 (A549): > 20 µM
IC50 (PC-9): > 20 µM
IC50 (MCF7 [3]): > 20 µM

CNC1=N/C(=N/c2nc(Cc3ccc4c(c3)OCO4)cn2C)C(=O)O1
Activity (THP-1 [1]): 7600 pg/mL
Activity (THP-1 [14]): 9900 pg/mL
inhibition (THP-1 [15]): inactive
inhibition (THP-1 [16]): inactive
inhibition (THP-1 [17]): inactive
IC50 (A549): > 20 µM
IC50 (PC-9): > 20 µM
IC50 (MCF7 [3]): > 20 µM

From ChEMBL document CHEMBL4251721, “Imidazole Alkaloids and Their Zinc Complexes from the Calcareous Marine Sponge Leucetta chagosensis” (J Nat Prod, 2018)
